Experimental data from ChEMBL document CHEMBL1629583, “Establishment of in vitro susceptibility testing methodologies and comparative activities of piperacillin in combination with the penem {beta}-lactamase inhibitor BLI-489” (2009).

Assays:
Type in all cases: functional
Enterococcus hirae = experiment: Antimicrobial activity against Enterococcus hirae clinical isolate after 18 to 22 hrs by broth microdilution method in presence of beta-lactamase inhibitor BLI-489
In short: (§1)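 CLSI broth microdilution in Mueller-Hinton II broth. Serial dilutions of piperacillin were tested with BLI-489 held at a constant 4 μg/ml. Inoculum was 10^5 CFU/ml. Plates were incubated 18 to 22 h at 35°C in ambient air. MIC was the lowest concentration giving complete growth inhibition by unaided eye.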

Escherichia coli = experiment: Antimicrobial activity against class A extended spectrum beta-lactamase- producing Escherichia coli clinical isolate after 18 to 22 hrs by broth microdilution method in presence of beta-lactamase inhibitor Tazobactam
In short: (§2)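 CLSI broth microdilution of piperacillin-tazobactam in Mueller-Hinton II broth with serial dilutions. Inoculum was 10^5 CFU/ml. Incubation was 18 to 22 h at 35°C in ambient air. MIC was read as the lowest concentration giving complete inhibition of growth visible to the unaided eye.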

Klebsiella pneumoniae [1] = experiment: Antimicrobial activity against AmpC- producing Klebsiella pneumoniae clinical isolate after 18 to 22 hrs by broth microdilution method in presence of beta-lactamase inhibitor Tazobactam
In short: (§3)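 Piperacillin-tazobactam was tested on recent clinical isolates by CLSI broth microdilution in Mueller-Hinton II broth, with tazobactam at constant 4 μg/ml. Wells held 10^5 CFU/ml and were incubated 18 to 22 h at 35°C in ambient air. MIC was the lowest concentration with no growth visible to the unaided eye.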

Streptococcus agalactiae [2] = experiment: Antimicrobial activity against Streptococcus agalactiae clinical isolate after 18 to 22 hrs by broth microdilution method in presence of beta-lactamase inhibitor BLI-489
In short: (§4)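 Streptococci were tested by CLSI broth microdilution in Mueller-Hinton II broth plus 5% lysed horse blood. Piperacillin dilutions contained a constant 4 μg/ml BLI-489. Inoculum was 10^5 CFU/ml, incubated 18 to 22 h at 35°C in air. MIC was the lowest concentration with no visible growth.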

Morganella morganii = experiment: Antimicrobial activity against Morganella morganii clinical isolate after 18 to 22 hrs by broth microdilution method in presence of beta-lactamase inhibitor BLI-489; in short: as §1
Staphylococcus aureus = experiment: Antimicrobial activity against methicillin-susceptible Staphylococcus aureus clinical isolate after 18 to 22 hrs by broth microdilution method in presence of beta-lactamase inhibitor Tazobactam; in short: as §2
Enterococcus avium = experiment: Antimicrobial activity against Enterococcus avium clinical isolate after 18 to 22 hrs by broth microdilution method in presence of beta-lactamase inhibitor Tazobactam; in short: as §3
Klebsiella pneumoniae [3] = experiment: Antimicrobial activity against class A extended spectrum beta-lactamase- producing Klebsiella pneumoniae clinical isolate after 18 to 22 hrs by broth microdilution method in presence of beta-lactamase inhibitor BLI-489
In short: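 Piperacillin serially diluted with BLI-489 held at a constant 4 μg/ml, by CLSI broth microdilution in Mueller-Hinton II broth. Inoculum was 10^5 CFU/ml. Plates were incubated 18 to 22 h at 35°C in ambient air. MIC was the lowest concentration completely inhibiting growth seen by the unaided eye.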

Serratia marcescens = experiment: Antimicrobial activity against AmpC beta-lactamase-producing Serratia marcescens clinical isolate after 18 to 22 hrs by broth microdilution method in presence of beta-lactamase inhibitor Tazobactam; in short: as §3
Providencia stuartii = experiment: Antimicrobial activity against Providencia stuartii clinical isolate after 18 to 22 hrs by broth microdilution method in presence of beta-lactamase inhibitor Tazobactam
In short: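 Piperacillin-tazobactam was tested by CLSI broth microdilution in Mueller-Hinton II broth against clinical isolates. Inoculum was 10^5 CFU/ml, with 18 to 22 h incubation at 35°C in ambient air. MIC was read as the lowest concentration completely inhibiting visible growth.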

[4] = tested on: Enterococcus casseliflavus; experiment: Antimicrobial activity against Enterococcus casseliflavus clinical isolate after 18 to 22 hrs by broth microdilution method in presence of beta-lactamase inhibitor BLI-489
In short: (§5)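 CLSI broth microdilution in Mueller-Hinton II broth. Piperacillin serial dilutions were combined with BLI-489 held constant at 4 μg/ml. Inoculum was 10^5 CFU/ml. Plates were incubated 18 to 22 h at 35°C in ambient air. MIC was the lowest concentration completely inhibiting growth seen by the unaided eye. Piperacillin-tazobactam interpretive criteria were applied.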

[5] = tested on: Bacteroides thetaiotaomicron; experiment: Antimicrobial activity against Bacteroides thetaiotaomicron clinical isolate after 18 to 22 hrs by broth microdilution method in presence of beta-lactamase inhibitor Tazobactam
Pseudomonas aeruginosa = experiment: Antimicrobial activity against Pseudomonas aeruginosa clinical isolate after 18 to 22 hrs by broth microdilution method in presence of beta-lactamase inhibitor BLI-489; in short: as §1
Streptococcus agalactiae [6] = experiment: Antimicrobial activity against Streptococcus agalactiae clinical isolate after 18 to 22 hrs by broth microdilution method in presence of beta-lactamase inhibitor Tazobactam
In short: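 Streptococcal isolates were tested with piperacillin-tazobactam by CLSI broth microdilution in Mueller-Hinton II broth supplemented with 5% lysed horse blood. Inoculum was 10^5 CFU/ml, incubated 18 to 22 h at 35°C in ambient air. Visual endpoint: lowest concentration with complete inhibition.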

[7] = tested on: Staphylococcus epidermidis; experiment: Antimicrobial activity against methicillin-susceptible Staphylococcus epidermidis clinical isolate after 18 to 22 hrs by broth microdilution method in presence of beta-lactamase inhibitor Tazobactam; in short: as §2
Parvimonas micra [8] = experiment: Antimicrobial activity against Peptostreptococcus micros clinical isolate after 18 to 22 hrs by broth microdilution method
Parvimonas micra [9] = experiment: Antimicrobial activity against Peptostreptococcus micros clinical isolate after 18 to 22 hrs by broth microdilution method in presence of beta-lactamase inhibitor Tazobactam
Streptococcus pyogenes = experiment: Antimicrobial activity against Streptococcus pyogenes clinical isolate after 18 to 22 hrs by broth microdilution method in presence of beta-lactamase inhibitor BLI-489; in short: as §4
Bacteroides uniformis = experiment: Antimicrobial activity against Bacteroides uniformis clinical isolate after 18 to 22 hrs by broth microdilution method in presence of beta-lactamase inhibitor BLI-489
[10] = tested on: Staphylococcus epidermidis; experiment: Antimicrobial activity against methicillin-resistant Staphylococcus epidermidis clinical isolate after 18 to 22 hrs by broth microdilution method in presence of beta-lactamase inhibitor BLI-489
In short: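 CLSI broth microdilution in Mueller-Hinton II broth. Antibiotic in serial dilution with the β-lactamase inhibitor held at a constant 4 μg/ml. Inoculum 10^5 CFU/ml. Incubated 18 to 22 h at 35°C in ambient air.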

Citrobacter freundii = experiment: Antimicrobial activity against Citrobacter freundii clinical isolate after 18 to 22 hrs by broth microdilution method in presence of beta-lactamase inhibitor BLI-489; in short: as §5

CCN1CCN(C(=O)N[C@@H](C(=O)N[C@@H]2C(=O)N3[C@@H]2SC(C)(C)[C@@H]3C(=O)O)c2ccccc2)C(=O)C1=O [PIPERACILLIN]
32 µg/mL: MIC90 (Escherichia coli) | MIC50 (Klebsiella pneumoniae [1]) | MIC90 (Klebsiella pneumoniae [3])
16 µg/mL: MIC50 (Escherichia coli) | MIC50 (Enterococcus avium) | MIC50 (Klebsiella pneumoniae [3]) | MIC90 (Serratia marcescens) | MIC90 (Providencia stuartii) | MIC90 (Citrobacter freundii)
0.25 µg/mL: MIC50 (Morganella morganii) | MIC90 (Streptococcus agalactiae [6]) | MIC50 [7] | MIC90 (Parvimonas micra [8]) | MIC90 (Parvimonas micra [9])
0.03 µg/mL: MIC90 (Streptococcus agalactiae [2]) | MIC50 (Parvimonas micra [9])
4 µg/mL: MIC50 [5] | MIC50 (Bacteroides uniformis)
0.12 µg/mL: MIC50 (Streptococcus agalactiae [6]) | MIC50 (Parvimonas micra [8])
≤ 0.004 µg/mL: MIC50 (Streptococcus agalactiae [2]) | MIC (Streptococcus pyogenes) | MIC50 (Streptococcus pyogenes) | MIC90 (Streptococcus pyogenes)
8 µg/mL: MIC90 (Enterococcus hirae) | MIC50 (Serratia marcescens) | MIC90 [4] | MIC90 [5] | MIC50 (Pseudomonas aeruginosa) | MIC90 (Bacteroides uniformis) | MIC90 [10]
0.5 µg/mL: MIC90 [7] | MIC50 [10]
> 128 µg/mL: MIC90 (Klebsiella pneumoniae [1])
1 µg/mL: MIC90 (Morganella morganii) | MIC50 (Staphylococcus aureus)
64 µg/mL: MIC90 (Enterococcus avium) | MIC90 (Pseudomonas aeruginosa)
2 µg/mL: MIC50 (Enterococcus hirae) | MIC90 (Staphylococcus aureus) | MIC50 (Providencia stuartii) | MIC50 [4] | MIC50 (Citrobacter freundii)
